The subject of one experiment is K562. Put plainly: Cytotoxicity against human K562 cells after 96 hrs by trypan blue exclusion assay. Format: functional, cell-based. Particulars: for IC50: K562, 96 h. Summed up:
(§1)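 Cells were grown in DMEM or RPMI with 10% FBS and plated at 2.5×10⁴ cells/well in 12-well dishes. Compounds were added 24 h later at various concentrations. After 96 h, viable cells were counted by trypan blue exclusion from duplicate wells. Results are the mean of two independent experiments.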

A further experiment deals with DU-145. Put plainly: Cytotoxicity against human DU145 cells after 96 hrs by trypan blue exclusion assay. Format: functional, cell-based. The conditions noted are these: for IC50: DU-145, 96 h. Summed up: as §1

For the compound `COC(=O)C(Nc1cc(NS(=O)(=O)/C=C/c2c(OC)cc(OC)cc2OC)ccc1OC)c1ccc(Cl)cc1` (stereo not drawn), in the experiment on K562, the Activity entry was “Dose-dependent effect” and the IC50 (in general, the concentration that gives 50% inhibition) came to 2.5 µM. In the experiment on DU-145, the Activity entry is “Dose-dependent effect” and the IC50 was 5 µM.

With `COc1cc(OC)c(/C=C/S(=O)(=O)Nc2ccc(F)c([N+](=O)[O-])c2)c(OC)c1`, in the experiment with K562, the Activity result is “Dose-dependent effect” and the midpoint of inhibition, the IC50, lay at 75 µM. Besides, in the experiment on DU-145, the Activity result was “Dose-dependent effect” and the IC50 is 100 µM.

On to `COC(=O)CNc1cc(NS(=O)(=O)/C=C/c2c(OC)cc(OC)cc2OC)ccc1OC`, for which, in the experiment with K562, the Activity result is “Dose-dependent effect” and the IC50 is 0.35 µM. Besides, in the experiment with DU-145, the Activity entry is “Dose-dependent effect” and inhibition was half-maximal at 0.35 µM (IC50).

As to `COc1ccc(NS(=O)(=O)/C=C/c2ccc(OC)cc2OC)cc1`, the Activity result in the experiment on K562 and in the experiment with DU-145 was “Dose-dependent effect” in each case. For the same compound, the concentration for half-maximal inhibition (IC50) with K562 and in the experiment with DU-145 was 15 µM throughout.

Consider `COc1ccc(NS(=O)(=O)/C=C/c2cc(OC)c(OC)c(OC)c2)cc1[N+](=O)[O-]`, for which the Activity result in the experiment on K562 and in the experiment with DU-145 was “Dose-dependent effect” throughout. Also, the half-maximal inhibitory concentration (IC50) with K562 and with DU-145 was 75 µM each time.

Take `COc1ccc(NS(=O)(=O)/C=C/c2c(F)c(F)c(F)c(F)c2F)cc1F`: in the experiment on K562, the Activity entry was “Dose-dependent effect” and the IC50 came out at 10 µM. Besides, in the experiment with DU-145, the Activity entry is “Dose-dependent effect” and the concentration for half-maximal inhibition (IC50) turned out to be 10 µM.

For `COc1ccc(NS(=O)(=O)/C=C/c2c(OC)cc(OCCCC(=O)O)cc2OC)cc1O`, in the experiment on K562, the Activity result is “Dose-dependent effect” and the IC50 was found to be 10 µM. Besides, in the experiment on DU-145, the Activity result is “Dose-dependent effect” and the midpoint of inhibition, the IC50, lay at 10 µM.

Turning to `COc1cc(OC)c(/C=C/S(=O)(=O)Nc2ccc(OC)c(OP(=O)(O)O)c2)c(OC)c1`, in the experiment on K562, the Activity entry was “Dose-dependent effect” and the IC50 came to 0.0075 µM. Further, in the experiment on DU-145, the Activity result is “Dose-dependent effect” and the concentration for half-maximal inhibition (IC50) is 0.04 µM.

As to `COC(=O)C(Nc1cc(NS(=O)(=O)/C=C/c2c(OC)cc(OC)cc2OC)ccc1OC)c1ccccc1` (stereo not drawn), the Activity result in the experiment with K562 and with DU-145 was “Dose-dependent effect” each time. Further, the IC50 in the experiment with K562 and with DU-145 was 2.5 µM in each case.

For `COc1ccc(NS(=O)(=O)/C=C/c2cc(OC)c(OC)c(OC)c2)cc1N`, in the experiment with K562, the Activity result was “Dose-dependent effect” and the IC50 came out at 15 µM. Also, in the experiment with DU-145, the Activity result is “Dose-dependent effect” and the half-inhibitory concentration (IC50) was 35 µM.

`COc1ccc(NS(=O)(=O)/C=C/c2c(OC)cc(OCCCC(=O)O)cc2OC)cc1N`: the Activity entry in the experiment with K562 and in the experiment with DU-145 was “Dose-dependent effect” each time. The half-inhibitory concentration (IC50) in the experiment on K562 and with DU-145 was 10 µM throughout.

In the case of `COc1ccc(/C=C/S(=O)(=O)Nc2ccc(OC)c(F)c2)cc1`, the Activity entry with K562 and in the experiment with DU-145 was “Dose-dependent effect” throughout. Besides, the IC50 came to 1 µM with K562 and 5 µM in the experiment on DU-145.

Take `COc1ccc(/C=C/S(=O)(=O)Nc2c(OC)cc(OC)cc2OC)cc1`: in the experiment with K562, the Activity result is “Dose-dependent effect” and the IC50 is 2.5 µM. Also, in the experiment with DU-145, the Activity entry is “Dose-dependent effect” and the 50% inhibitory concentration (IC50) amounted to 7.5 µM.

Regarding `COc1cc(OC)c(/C=C/S(=O)(=O)Nc2ccc(OC)c(OC(=O)C(C)(C)C3=C(C)C(=O)C=C(C)C3=O)c2)c(OC)c1`, in the experiment with K562, the Activity result is “Dose-dependent effect” and 0.008 µM corresponded to half-maximal inhibition (IC50). In addition, in the experiment on DU-145, the Activity result is “Dose-dependent effect” and it took 0.009 µM to reach half-maximal inhibition (IC50).

`COc1ccc(/C=C/S(=O)(=O)Nc2ccc(F)cc2)cc1`: in the experiment on K562, the Activity result is “Dose-dependent effect” and inhibition was half-maximal at 10 µM (IC50). For the same compound, in the experiment with DU-145, the Activity result is “Dose-dependent effect” and the concentration for half-maximal inhibition (IC50) was determined as 10 µM.

Turning to `COc1cc(OC)c(/C=C/S(=O)(=O)Nc2cc([N+](=O)[O-])c(OC)c([N+](=O)[O-])c2)c(OC)c1`, the Activity result with K562 and in the experiment on DU-145 was “Dose-dependent effect” throughout. Also, the IC50 with K562 and in the experiment with DU-145 was 10 µM in each case.

In the case of `COc1ccc(NS(=O)(=O)/C=C/c2c(F)cc(F)cc2F)cc1`, in the experiment on K562, the Activity result was “Dose-dependent effect” and 15 µM corresponded to half-maximal inhibition (IC50). For the same compound, in the experiment with DU-145, the Activity entry was “Dose-dependent effect” and the IC50 came to 75 µM.

Turning to `COc1cc(OC)c(/C=C/S(=O)(=O)Nc2ccc(F)c(N)c2)c(OC)c1`, in the experiment with K562, the Activity entry is “Dose-dependent effect” and inhibition was half-maximal at 5 µM (IC50). In the experiment on DU-145, the Activity result is “Dose-dependent effect” and the midpoint of inhibition, the IC50, lay at 10 µM.

Consider `COc1ccc(NS(=O)(=O)/C=C/c2c(OC)cccc2OC)cc1`, for which, in the experiment with K562, the Activity entry was “Dose-dependent effect” and half-maximal inhibition (IC50) required 5 µM. In addition, in the experiment on DU-145, the Activity result is “Dose-dependent effect” and the half-maximal inhibitory concentration (IC50) came to 0.375 µM.

As for `COc1ccc(NS(=O)(=O)/C=C/c2c(F)c(F)c(F)c(F)c2F)cc1N`, in the experiment with K562, the Activity entry was “Dose-dependent effect” and it took 75 µM to reach half-maximal inhibition (IC50). In the experiment with DU-145, the Activity entry is “Dose-dependent effect” and half-maximal inhibition (IC50) required 75 µM.

In the case of `COc1ccc(NS(=O)(=O)/C=C/c2c(F)c(F)c(F)c(F)c2F)cc1`, the Activity result in the experiment on K562 and with DU-145 was “Dose-dependent effect” each time. Moreover, the concentration for half-maximal inhibition (IC50) in the experiment on K562 came out at 5 µM; in the experiment with DU-145, 10 µM.

As for `COc1ccc(NS(=O)(=O)/C=C/c2ccccc2OC)cc1`, the Activity result in the experiment with K562 and in the experiment on DU-145 was “Dose-dependent effect” throughout. The concentration for half-maximal inhibition (IC50) in the experiment on K562 and in the experiment with DU-145 was 5 µM in each case.

Turning to `O=S(=O)(/C=C/c1ccccc1)Nc1ccccc1`, the Activity entry in the experiment with K562 and with DU-145 was “Dose-dependent effect” each time. The concentration for half-maximal inhibition (IC50) with K562 and in the experiment with DU-145 was 10 µM each time.

`COC(=O)C(C)(C)Nc1cc(NS(=O)(=O)/C=C/c2c(OC)cc(OC)cc2OC)ccc1OC`: in the experiment on K562, the Activity result was “Dose-dependent effect” and inhibition was half-maximal at 0.3 µM (IC50). In the experiment on DU-145, the Activity result is “Dose-dependent effect” and the midpoint of inhibition, the IC50, lay at 0.2 µM.

In the case of `O=S(=O)(/C=C/c1ccccc1)Nc1ccc(Cl)cc1`, in the experiment with K562, the Activity entry was “Dose-dependent effect” and it took 20 µM to reach half-maximal inhibition (IC50). Further, in the experiment on DU-145, the Activity entry was “Dose-dependent effect” and the 50% inhibitory concentration (IC50) amounted to 20 µM.

For the compound `COc1ccc(/C=C/S(=O)(=O)Nc2c(F)c(F)c(F)c(F)c2F)cc1N`, the Activity result with K562 and in the experiment with DU-145 was “Dose-dependent effect” in each case. Also, the IC50 with K562 and in the experiment with DU-145 was 35 µM in each case.

For the compound `COc1cc(OC)c(/C=C/S(=O)(=O)Nc2ccc(OC)c(F)c2)c(OC)c1`, in the experiment with K562, the Activity result is “Dose-dependent effect” and half-maximal inhibition (IC50) was put at 0.075 µM. In the experiment with DU-145, the Activity result is “Dose-dependent effect” and the 50% inhibitory concentration (IC50) is 0.2 µM.

Regarding `COC(=O)C(Nc1cc(NS(=O)(=O)/C=C/c2c(OC)cc(OC)cc2OC)ccc1OC)c1ccc(F)cc1` (stereo not drawn), in the experiment with K562, the Activity entry was “Dose-dependent effect” and the concentration for half-maximal inhibition (IC50) is 2.5 µM. Further, in the experiment with DU-145, the Activity result was “Dose-dependent effect” and the IC50 was determined as 2.5 µM.

Take `COc1ccc(NS(=O)(=O)/C=C/c2c(OC)cc(O)cc2OC)cc1`: in the experiment on K562, the Activity result is “Dose-dependent effect” and the half-maximal inhibitory concentration (IC50) stood at 10 µM. Further, in the experiment on DU-145, the Activity entry was “Dose-dependent effect” and half-maximal inhibition (IC50) was put at 10 µM.

In the case of `COc1cc(OC)c(/C=C/S(=O)(=O)Nc2ccc(OC)c([N+](=O)[O-])c2)c(OC)c1`, in the experiment on K562, the Activity entry is “Dose-dependent effect” and inhibition was half-maximal at 1 µM (IC50). Further, in the experiment on DU-145, the Activity result was “Dose-dependent effect” and the midpoint of inhibition, the IC50, lay at 2.5 µM.

As for `COc1ccc(NS(=O)(=O)/C=C/c2cc(OC)c(OC)c(OC)c2)cc1`, in the experiment with K562, the Activity entry was “Dose-dependent effect” and the 50% inhibitory concentration (IC50) stood at 35 µM. Moreover, in the experiment with DU-145, the Activity entry is “Dose-dependent effect” and half-maximal inhibition (IC50) required 35 µM.

Regarding `COc1ccc(/C=C/S(=O)(=O)Nc2c(F)c(F)c(F)c(F)c2F)cc1[N+](=O)[O-]`, the Activity entry in the experiment with K562 and with DU-145 was “Dose-dependent effect” in each case. In addition, the 50% inhibitory concentration (IC50) turned out to be 75 µM in the experiment with K562 and 100 µM in the experiment on DU-145.

For `COc1ccc(NS(=O)(=O)/C=C/c2c(OC)cc(OCCCC(=O)O)cc2OC)cc1[N+](=O)[O-]`, in the experiment with K562, the Activity entry was “Dose-dependent effect” and 100 µM corresponded to half-maximal inhibition (IC50). Besides, in the experiment with DU-145, the Activity entry was “Dose-dependent effect” and it took 100 µM to reach half-maximal inhibition (IC50).

Take `COC(=O)C(Nc1cc(NS(=O)(=O)/C=C/c2c(OC)cc(OC)cc2OC)ccc1OC)c1ccc(Br)cc1` (stereo not drawn): the Activity entry in the experiment on K562 and in the experiment on DU-145 was “Dose-dependent effect” each time. Besides, the values for the half-inhibitory concentration (IC50) in the experiment with K562 and with DU-145 were 1 µM and 7.5 µM, respectively.

Take `COc1ccc(NS(=O)(=O)/C=C/c2c(F)c(F)c(F)c(F)c2F)cc1[N+](=O)[O-]`: in the experiment on K562, the Activity entry was “Dose-dependent effect” and the midpoint of inhibition, the IC50, lay at 100 µM. Moreover, in the experiment with DU-145, the Activity entry was “Dose-dependent effect” and it took 100 µM to reach half-maximal inhibition (IC50).

Turning to `COc1cc(OC)c(/C=C/S(=O)(=O)Nc2cc(N)c(OC)c(N)c2)c(OC)c1`, the Activity entry in the experiment on K562 and in the experiment on DU-145 was “Dose-dependent effect” in each case. The IC50 with K562 was 7.5 µM; in the experiment on DU-145, 2.5 µM.

For `O=S(=O)(/C=C/c1c(F)c(F)c(F)c(F)c1F)Nc1c(F)c(F)c(F)c(F)c1F`, in the experiment on K562, the Activity entry was “Dose-dependent effect” and the IC50 was 35 µM. Also, in the experiment on DU-145, the Activity result is “Dose-dependent effect” and 35 µM corresponded to half-maximal inhibition (IC50).

For the origin of these results see ChEMBL document CHEMBL2396655, “Design, synthesis, and biological evaluation of (E)-N-aryl-2-arylethenesulfonamide analogues as potent and orally bioavailable microtubule-targeted anticancer agents” (J Med Chem, 2013).
